A selection: hits, their analogues and other compounds. The true share with any hit is near 4.2%.
hERG rescue – hERG (human) protection from proarrhythmic block; actives 0.51% (n = 310,000); activation (rescue from dofetilide block), less the hit threshold, % at 10 µM; CHO-hERG, FluxOR thallium flux, dofetilide IC70 present; Q12809; AID 1511;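 active means activation above the mean of controls blocked by dofetilide plus 5 SD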;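 further: thallium influx through hERG after potassium depolarization seen as dye fluorescence rise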
Mot1-301 SUMO – inhibitors of SUMOylation pathway: yeast Mot1-301 growth rescue. S. cerevisiae Mot1-301 growth rescue, ATP luminescence, 38.5C; percent above DMSO median, 100 means doubled. growth rescue, % at 18.8 µM. actives 1% (n = 320,000);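 active means every valid replicate shows activation above 250% relative to neutral control wells; inactive means the rest, any valid replicate at or below 250%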
KCC2 mod – KCC2 (human) Cl- transport modulation. KCC2 cells, thallium flux FluoZin-2 fluorescence. B-score of Tl+ flux slope (higher = more flux/activation; lower = inhibition) at 10 µM. actives 2.2% (n = 190,000). AID 1456;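 active means thallium flux slope and its plate-corrected score both differing from the plate sample mean at a set confidence after two filtering rounds, in either direction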;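 further: slope of fluorescence scaled to starting intensity during 10 to 20 s after thallium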
KCNQ1 act – potentiates or activates the human KCNQ1 potassium channel; AID 2648; P51787; actives 0.35% (n = 310,000); CHO-K1 KCNQ1, thallium flux FluxOR fluorescence; hits give high values; B-score at 10 µM;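 active means fluorescence ratio B-score, a plate-corrected score, at least three library SD, with initial intensity B-score within 5 SD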
Target sequence (P51787 whole entry, looked up): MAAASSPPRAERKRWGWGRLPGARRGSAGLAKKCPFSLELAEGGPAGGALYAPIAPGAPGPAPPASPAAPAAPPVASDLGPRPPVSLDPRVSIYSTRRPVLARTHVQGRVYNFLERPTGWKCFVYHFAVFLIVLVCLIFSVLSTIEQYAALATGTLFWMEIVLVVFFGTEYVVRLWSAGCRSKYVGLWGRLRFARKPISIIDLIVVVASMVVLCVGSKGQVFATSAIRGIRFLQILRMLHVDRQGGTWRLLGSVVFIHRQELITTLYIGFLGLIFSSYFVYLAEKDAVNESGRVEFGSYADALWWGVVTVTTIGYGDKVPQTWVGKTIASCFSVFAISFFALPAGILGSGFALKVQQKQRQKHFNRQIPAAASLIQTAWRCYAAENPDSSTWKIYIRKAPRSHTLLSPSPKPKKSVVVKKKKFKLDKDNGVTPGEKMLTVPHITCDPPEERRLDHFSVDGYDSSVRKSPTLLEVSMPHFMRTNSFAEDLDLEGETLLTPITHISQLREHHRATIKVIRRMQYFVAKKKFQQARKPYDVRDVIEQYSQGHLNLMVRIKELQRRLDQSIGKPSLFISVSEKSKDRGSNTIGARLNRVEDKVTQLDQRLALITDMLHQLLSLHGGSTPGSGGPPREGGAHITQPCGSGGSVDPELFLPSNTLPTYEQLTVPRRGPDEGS
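Schedule – 37 °C overnight plating, 90-min dark dye load, 20-min compound pretreatment · System – stable KCNQ1 CHO-K1 line · Probe or stimulus – thallium- and potassium-containing depolarizing buffer · Measured by – kinetic FluxOR fluorescence, 10 s baseline plus 110 s post-stimulus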
AI-2 QS mod – modulates the Vibrio harveyi AI-2 quorum sensing system; actives 0.4% (n = 300,000); AID 2094; activity change, % at 7.5 µM; Vibrio harveyi JMH597 AI-2 luminescence/OD600 ratio, 9 h; hits give low values; strain lacks LuxN and CqsS sensors; 0 = neutral-control median; in the data active means activity change below about -75%, passing the limit was not always enough; inconclusive means no clear call, values can overlap the other calls;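 further: luminescence divided by OD600 gain over 9 h not by final OD600 alone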
KCNQ1 inh – human KCNQ1 channel inhibition; actives 1.3% (n = 310,000); B-score at 10 µM; CHO-K1 KCNQ1, FluxOR thallium flux fluorescence; hits give high values;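 active means compounds whose thallium flux B-score, printed positive for inhibition, exceeds three library SD while starting fluorescence stays within three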;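 further: channel opened by potassium depolarization with thallium stimulus after 20 min compound exposure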
KCC2 sec1 – confirmation of human KCC2 transport modulators. shares compounds with KCC2 mod. actives 15% (n = 3,700). normalised thallium flux (F/F0 slope) at 10 µM. HEK293-KCC2, thallium flux, FluoZin2 fluorescence; hits give high values. AID 1713;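 active means thallium flux slope above the same plate's solvent-only control mean plus 3 SD; inconclusive means the two replicate wells disagree; inactive means no significant difference from solvent-only control wells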
KCC2 bumet counter – thallium flux persisting under bumetanide in KCC2 cells, counter-screen secondary assay. shares compounds with KCC2 mod. HEK293-KCC2 + bumetanide/ouabain, thallium flux FluoZin2; hits give high values. normalized thallium flux at 10 µM. actives 49% (n = 3,700). AID 1714;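 active means thallium entry rate above the same plate's blocked-transporter control wells by more than 3 SD; inconclusive means the two repeat wells disagree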;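 further: raw slope of fluorescence over initial fluorescence between 10 and 20 s after thallium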
KCC2 sec2 – KCC2 (human) modulation, second secondary assay; shares compounds with KCC2 mod; HEK293-KCC2, thallium flux FluoZin2 fluorescence; actives lie on both sides; F/F0 rise rate, 10–20 s post-thallium; normalized thallium flux at 10 µM; actives 23% (n = 3,700);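 active means thallium flux slope more than 3 SD above or below the plate's solvent-only control mean, mostly below; inconclusive means the two repeat wells disagreed; inactive means no significant shift from solvent-only controls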
HEK293 Tl flux – counter-screen for KCC2 modulators: effect in parental HEK293 cells | AID 1716 | thallium flux FluoZin2, ouabain; baseline-ratio fluorescence slope, 10–20 s after thallium | actives 46% (n = 3,700) | shares compounds with KCC2 mod | thallium flux rate (normalised fluorescence) at 10 µM;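 active means thallium flux rate significantly above the same plate's solvent-only control wells, beyond their mean plus 3 SD; inconclusive means the two replicate wells gave conflicting results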
KCC2 retest ouab – confirmation of human KCC2 modulators with ouabain | actives 48% (n = 3,700) | AID 1717 | HEK293-KCC2, thallium flux FluoZin2 fluorescence; bidirectional: low = inhibitor, high = activator | shares compounds with KCC2 mod | raw Tl+ flux slope (below DMSO = inhibition, above = activation) at 10 µM;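 active means thallium flux slope beyond 3 SD from same-plate DMSO control mean in most replicates, usually higher, sometimes lower; inconclusive means repeat tests gave conflicting results; inactive means no significant difference from controls in most replicates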;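 further: slope of initial-normalized fluorescence between seconds 10 and 20 after thallium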
HEK293 Tl flux2 – parental HEK flux effect, counter-screen 2; shares compounds with KCC2 mod; thallium flux slope at 10 µM; HEK293 parental, thallium flux FluoZin-2 fluorescence slope; actives 33% (n = 3,700);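 active means thallium flux slope above the same plate's solvent-control mean plus 3 SD in both duplicate wells; inconclusive means duplicate wells that disagreed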;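 further: run without ouabain in cells lacking the KCC2 cotransporter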
Yeast Mot1 SUMO – SUMO pathway inhibitors in yeast Mot1-301 growth; shares compounds with Mot1-301 SUMO; S. cerevisiae Mot1-301 galactose growth, ATP luminescence, 24 h; -100 = growth of slx-deleted rescue strain; growth activity, percent, % at 42 µM; 2,300 tested, under 10 active; AID 493004;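 active means Signal drops as the depositor expects, and the fitted half-maximal dose is no more than ten times the top valid tested dose; inconclusive means Poor fit, or a flat curve whose signal drops by 30% to 70%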;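 further: more negative values mean stronger growth rescue toward the control strain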
Large screens that a line does not name were inactive (follow-up assays come after a bar, where shown).

Cc1sc(NC(=O)CSC2=NCCS2)nc1-c1ccccc1	Mot1-301 SUMO 722 (no result: KCC2 mod) | KCC2 sec1 inactive | KCC2 bumet counter inactive | KCC2 sec2 inactive | HEK293 Tl flux inactive | KCC2 retest ouab inactive | HEK293 Tl flux2 inactive | Yeast Mot1 SUMO inactive
COCCN1C(=O)/C(=C/c2cc3c(cc2Br)OCO3)NC1=S	Mot1-301 SUMO 603, KCC2 mod 21 | KCC2 sec1 inactive | KCC2 bumet counter 0.047 | KCC2 sec2 0.041 | HEK293 Tl flux 0.035 | KCC2 retest ouab 0.041 | HEK293 Tl flux2 0.033 | Yeast Mot1 SUMO inactive
O=C(Nc1ccc(F)cc1F)c1cc(Cl)sc1Cl	none (no result: KCC2 mod)
CCc1ccccc1NC(=S)NNC(=O)c1ccccc1Cl	Mot1-301 SUMO active, KCC2 mod 3.2 | KCC2 sec1 inactive | KCC2 bumet counter 0.012 | KCC2 sec2 inactive | HEK293 Tl flux 0.011 | KCC2 retest ouab inactive | HEK293 Tl flux2 0.014 | Yeast Mot1 SUMO inactive
COc1ccc(C(=O)C(C)OC(=O)COc2ccccc2)cc1 (stereo not given)	none (no result: hERG rescue, KCC2 mod, KCNQ1 act, AI-2 QS mod, KCNQ1 inh)
O=C(NCCc1c[nH]c2ccccc12)c1cc(S(=O)(=O)N2CCCCC2)ccc1N1CCOCC1	Mot1-301 SUMO 449 (no result: KCC2 mod) | KCC2 sec1 inactive | KCC2 bumet counter inactive | KCC2 sec2 inconclusive | HEK293 Tl flux inactive | KCC2 retest ouab 0.015 | HEK293 Tl flux2 inactive | Yeast Mot1 SUMO inactive
O=C(Nc1ccc(F)cc1)c1ccc(CSc2ccccc2)o1	Mot1-301 SUMO active, KCC2 mod -3.4 | KCC2 sec1 inactive | KCC2 bumet counter inactive | KCC2 sec2 inactive | HEK293 Tl flux inactive | KCC2 retest ouab 0.015 | HEK293 Tl flux2 inactive | Yeast Mot1 SUMO inactive
O=C(N/N=C\c1cn(-c2ccccc2)nc1-c1ccccc1)c1ccc(Br)o1	Mot1-301 SUMO active, KCC2 mod 3.9, KCNQ1 inh 13 | KCC2 sec1 inactive | KCC2 bumet counter 0.012 | KCC2 sec2 inactive | HEK293 Tl flux 0.013 | KCC2 retest ouab inactive | HEK293 Tl flux2 inconclusive | Yeast Mot1 SUMO inactive
Cc1cccc(NC(=O)c2cc(=O)[nH]c3ccccc23)c1	none (no result: KCC2 mod)
Cc1ccc(C(=O)OCC(=O)Nc2cc(F)ccc2F)cc1NC(=O)c1ccco1	none
CCC(C)NC(=O)c1ccc(NC(=O)C2=C(C)OCCS2)cc1 (stereo not given)	none (no result: KCC2 mod)
COc1ccc(/C=N/NC(=O)c2nnn(-c3nonc3N)c2CN(C)c2ccccc2)cc1	none (no result: KCC2 mod)
Cc1ccc(NC(=O)CSc2ncn(-c3ccccc3)n2)cc1C	none
Cc1cc2c(cc(C(=O)OCC(=O)NCc3cccs3)n2C(C)C)o1	none
Cc1ccc(C(=O)/C=C/Nc2ccccc2C(N)=O)cc1	Mot1-301 SUMO 481, KCC2 mod -3.3 | KCC2 sec1 inactive | KCC2 bumet counter 0.0065 | KCC2 sec2 inconclusive | HEK293 Tl flux inactive | KCC2 retest ouab inactive | HEK293 Tl flux2 inactive | Yeast Mot1 SUMO inactive
O=C(c1ccc(-c2ccccc2)cc1)C1CCCN(Cc2ccncc2)C1 (stereo not given)	Mot1-301 SUMO 365, KCC2 mod -4.1 | KCC2 sec1 inactive | KCC2 bumet counter inactive | KCC2 sec2 0.025 | HEK293 Tl flux inactive | KCC2 retest ouab inconclusive | HEK293 Tl flux2 inactive | Yeast Mot1 SUMO inactive
O=S(=O)(NCCCNS(=O)(=O)c1c(F)cccc1F)c1ccc2c(c1)OCCO2	none (no result: hERG rescue, KCC2 mod, KCNQ1 act, AI-2 QS mod, KCNQ1 inh)
CC(C)c1ccc2[nH]c(O)c(N=NC(=O)c3cccc(S(=O)(=O)Nc4ccccc4Cl)c3)c2c1	none
O=C(N/N=C/C(Br)=C/c1ccccc1)c1n[nH]c2c1CCC2	Mot1-301 SUMO 508 (no result: KCC2 mod) | KCC2 sec1 inactive | KCC2 bumet counter inactive | KCC2 sec2 inactive | HEK293 Tl flux inactive | KCC2 retest ouab inconclusive | HEK293 Tl flux2 inactive | Yeast Mot1 SUMO inactive
CCOc1ccc(NC(=O)CSc2nccn(-c3ccc4c(c3)OCCO4)c2=O)cc1	none (no result: KCC2 mod)
O=C(NNC(=O)C12CC3CC(CC(C3)C1)C2)c1ccccn1	Mot1-301 SUMO 998, KCC2 mod 22 | KCC2 sec1 inactive | KCC2 bumet counter 0.041 | KCC2 sec2 0.044 | HEK293 Tl flux 0.027 | KCC2 retest ouab 0.042 | HEK293 Tl flux2 0.03 | Yeast Mot1 SUMO inactive
CCCn1nc(C(=O)NCc2ccc3c(c2)OCO3)c2ccccc2c1=O	none
CC12CC3(C)CC(C)(C1)CC(C(=O)NC(=S)N1CCCC1)(C2)C3	Mot1-301 SUMO 766, KCC2 mod 7.9 | KCC2 sec1 inactive | KCC2 bumet counter 0.0095 | KCC2 sec2 inactive | HEK293 Tl flux 0.01 | KCC2 retest ouab inconclusive | HEK293 Tl flux2 inconclusive | Yeast Mot1 SUMO inactive
O=C(CSc1nc(-c2ccccc2)nc2ccc(F)cc12)Nc1cccc(C(=O)O)c1	Mot1-301 SUMO 535, KCC2 mod 59 | KCC2 sec1 inactive | KCC2 bumet counter 0.038 | KCC2 sec2 inconclusive | HEK293 Tl flux 0.048 | KCC2 retest ouab 0.044 | HEK293 Tl flux2 0.029 | Yeast Mot1 SUMO inactive
Cc1ccc(C(=O)Nc2ccccc2C(=O)N2CCCC(C)C2)cc1 (stereo not given)	none (no result: KCC2 mod)

Bioassay records from PubChem.
